From ChEMBL document CHEMBL3864180, “Buried Hydrogen Bond Interactions Contribute to the High Potency of Complement Factor D Inhibitors” (ACS Med Chem Lett, 2016) come the findings set out here.

For test [1], the target named is T1, Complement factor D (Homo sapiens, UniProt P00746). In words: Binding affinity to complement factor D (unknown origin).
Test [2] concerns the target T1, Complement factor D. Description: Competitive inhibition of human complement factor D preincubated for 1 hr followed by addition of Z-Lys-thiobenzyl ester as substrate measured over 50 mins at 1 min interval. In short, it runs like this: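 Enzyme was factor D purified from normal human serum. Substrate Z-Lys-thiobenzyl ester (Z-Lys-Sbzl), read by absorbance. IC50 is the average of at least two independent triplicate experiments.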

Test [3] concerns the target T1, Complement factor D. In words: Binding affinity to recombinant human C-terminal 6His-tagged/biotinylated complement factor D (26 to 253 residues) expressed in Sf9 insect cells by biolayer interferometry method. In short, it runs like this: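 Biotinylated recombinant human factor D expressed in Sf9 insect cells; direct binding read by bio-layer interferometry. Kd taken from the mean of two independent experiments, with standard deviations.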

In test [4] the target is T1, Complement factor D. Description: Binding affinity to recombinant human C-terminal 6His-tagged/biotinylated complement factor D (26 to 253 residues) expressed in Sf9 insect cells assessed as association constant measured after 300 to 900 secs by biolayer interferometry method.
Test [5] concerns the target T1, Complement factor D. In words: Binding affinity to recombinant human C-terminal 6His-tagged/biotinylated complement factor D (26 to 253 residues) expressed in Sf9 insect cells assessed as dissociation constant measured after 300 to 1800 secs by biolayer interferometry method.
The target in test [6] is T1, Complement factor D. In words: Inhibition of recombinant human C-terminal 6His-tagged complement factor D (26 to 253 residues) expressed in Sf9 insect cells preincubated for 1 hr followed by addition of Z-Lys-thiobenzyl ester as substrate measured over 50 mins at 1 min interval. In short, it runs like this: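 Enzyme was recombinant human factor D expressed in Sf9 insect cells. Substrate Z-Lys-thiobenzyl ester, read by absorbance. OD was converted to product concentration with an extinction coefficient of 13260 M-1cm-1 and a 0.29 cm path correction.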

T1 sequence (P00746 whole entry): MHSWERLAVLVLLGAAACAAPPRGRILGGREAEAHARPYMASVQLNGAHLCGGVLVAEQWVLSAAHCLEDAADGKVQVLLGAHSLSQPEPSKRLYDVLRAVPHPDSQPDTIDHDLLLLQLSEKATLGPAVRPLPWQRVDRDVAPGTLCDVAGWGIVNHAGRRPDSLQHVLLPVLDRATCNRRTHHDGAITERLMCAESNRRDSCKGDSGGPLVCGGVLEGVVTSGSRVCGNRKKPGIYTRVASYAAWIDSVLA

Regarding `N=C(N)c1cc2ccc(OC(=O)c3cccs3)cc2s1`, the IC50 at Complement factor D [1] was 98 nM.

For `NC(=O)c1nn(CC(=O)N2CCS[C@H]2C(=O)Nc2cccc(Br)n2)c2ncccc12`, the figures for the IC50 at Complement factor D [2] and at Complement factor D [6] were 27.3 nM and 19 nM, respectively. For the same molecule, the dissociation constant Kd on Complement factor D [3] was 18.9 nM. Moreover, the K at Complement factor D [4] worked out at 173000 M⁻¹ s⁻¹; at Complement factor D [5], 0.00327 s⁻¹.

`O=c1[nH]c2ccccc2c(=O)o1` registered an IC50 on Complement factor D [1] of 2900 nM.

Regarding `O=C(Nc1cccc(Br)n1)[C@@H]1C[C@H]2C[C@H]2N1C(=O)Cn1ncc2ccccc21`, the K came to 15800 M⁻¹ s⁻¹ at Complement factor D [4] and 0.189 s⁻¹ at Complement factor D [5].

With `O=C(Nc1cccc(Br)n1)[C@@H]1SCCN1C(=O)Cn1ncc2ccccc21`, the K on Complement factor D [4] came out at 132000 M⁻¹ s⁻¹; on Complement factor D [5] it was 0.292 s⁻¹.

In the case of `NC(=O)c1nn(CC(=O)N2[C@@H]3C[C@@H]3C[C@H]2C(=O)Nc2cccc(Br)n2)c2ncccc12`, the IC50 at Complement factor D [2] turned out to be 31.9 nM. The Kd at Complement factor D [3] was determined as 17 nM. Also, the K on Complement factor D [4] worked out at 212000 M⁻¹ s⁻¹; on Complement factor D [5], 0.00361 s⁻¹.
